Measured values from ChEMBL document CHEMBL4330168, “Monomeric and Dimeric Cytotoxic Guaianolide-Type Sesquiterpenoids from the Aerial Parts of Chrysanthemum indicum” (J Nat Prod, 2019).

Key:
CNE = test: Cytotoxicity against human CNE1 cells after 48 hrs by MTT assay; format: functional, cell-based
Procedure, shortened: (§1)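 Growth inhibition in nasopharyngeal carcinoma lines (CNE1, CNE2, HONE-1, SUNE-1) and HT-29 colon cells. IC50 values are the mean ± SD of three experiments, with cisplatin as positive control.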

CNE-2 = test: Cytotoxicity against human CNE2 cells after 48 hrs by MTT assay; format: functional, cell-based; details: CNE-2, 48 h; procedure, shortened: as §1
HONE1 cell line [1] = test: Cytotoxicity against human HONE1 cells after 48 hrs by MTT assay; format: functional, cell-based; details: HONE1, 48 h; procedure, shortened: as §1
SUNE1 = test: Cytotoxicity against human SUNE1 cells after 48 hrs by MTT assay; format: functional, cell-based; details: SUNE1, 48 h; procedure, shortened: as §1
HT-29 = test: Cytotoxicity against human HT-29 cells after 48 hrs by MTT assay; format: functional, cell-based; details: HT-29, 48 h; procedure, shortened: as §1
HONE1 cell line [2] = test: Induction of apoptosis in human HONE1 cells assessed as live cells at 1 uM after 48 hrs by Annexin V-FITC/propidium iodide staining based flow cytometry (reference value: 96.16%); format: functional
HONE1 cell line [3] = test: Induction of apoptosis in human HONE1 cells assessed as early apoptotic cells at 1 uM after 48 hrs by Annexin V-FITC/propidium iodide staining based flow cytometry (reference value: 3.24%); format: functional
HONE1 cell line [4] = test: Induction of apoptosis in human HONE1 cells assessed as late apoptotic cells at 1 uM after 48 hrs by Annexin V-FITC/propidium iodide staining based flow cytometry (reference value: 0.37%); format: functional
HONE1 cell line [5] = test: Induction of apoptosis in human HONE1 cells assessed as necrotic cells at 1 uM after 48 hrs by Annexin V-FITC/propidium iodide staining based flow cytometry (reference value: 0.23%); format: functional
HONE1 cell line [6] = test: Induction of apoptosis in human HONE1 cells assessed as live cells at 3 uM after 48 hrs by Annexin V-FITC/propidium iodide staining based flow cytometry (reference value: 96.16%); format: functional
HONE1 cell line [7] = test: Induction of apoptosis in human HONE1 cells assessed as early apoptotic cells at 3 uM after 48 hrs by Annexin V-FITC/propidium iodide staining based flow cytometry (reference value: 3.24%); format: functional
HONE1 cell line [8] = test: Induction of apoptosis in human HONE1 cells assessed as late apoptotic cells at 3 uM after 48 hrs by Annexin V-FITC/propidium iodide staining based flow cytometry (reference value: 0.37%); format: functional
HONE1 cell line [9] = test: Induction of apoptosis in human HONE1 cells assessed as necrotic cells at 3 uM after 48 hrs by Annexin V-FITC/propidium iodide staining based flow cytometry (reference value: 0.23%); format: functional
HONE1 cell line [10] = test: Induction of apoptosis in human HONE1 cells assessed as live cells at 5 uM after 48 hrs by Annexin V-FITC/propidium iodide staining based flow cytometry (reference value: 96.16%); format: functional
HONE1 cell line [11] = test: Induction of apoptosis in human HONE1 cells assessed as early apoptotic cells at 5 uM after 48 hrs by Annexin V-FITC/propidium iodide staining based flow cytometry (reference value: 3.24%); format: functional
HONE1 cell line [12] = test: Induction of apoptosis in human HONE1 cells assessed as late apoptotic cells at 5 uM after 48 hrs by Annexin V-FITC/propidium iodide staining based flow cytometry (reference value: 0.37%); format: functional
HONE1 cell line [13] = test: Induction of apoptosis in human HONE1 cells assessed as necrotic cells at 5 uM after 48 hrs by Annexin V-FITC/propidium iodide staining based flow cytometry (reference value: 0.23%); format: functional
HONE1 cell line [14] = test: Induction of apoptosis in human HONE1 cells assessed as live cells at 10 uM after 48 hrs by Annexin V-FITC/propidium iodide staining based flow cytometry (reference value: 96.16%); format: functional
HONE1 cell line [15] = test: Induction of apoptosis in human HONE1 cells assessed as early apoptotic cells at 10 uM after 48 hrs by Annexin V-FITC/propidium iodide staining based flow cytometry (reference value: 3.24%); format: functional
HONE1 cell line [16] = test: Induction of apoptosis in human HONE1 cells assessed as late apoptotic cells at 10 uM after 48 hrs by Annexin V-FITC/propidium iodide staining based flow cytometry (reference value: 0.37%); format: functional
HONE1 cell line [17] = test: Induction of apoptosis in human HONE1 cells assessed as necrotic cells at 10 uM after 48 hrs by Annexin V-FITC/propidium iodide staining based flow cytometry (reference value: 0.23%); format: functional
HONE1 cell line [18] = test: Induction of apoptosis in human HONE1 cells assessed as live cells at 20 uM after 48 hrs by Annexin V-FITC/propidium iodide staining based flow cytometry (reference value: 96.16%); format: functional
HONE1 cell line [19] = test: Induction of apoptosis in human HONE1 cells assessed as early apoptotic cells at 20 uM after 48 hrs by Annexin V-FITC/propidium iodide staining based flow cytometry (reference value: 3.24%); format: functional
HONE1 cell line [20] = test: Induction of apoptosis in human HONE1 cells assessed as late apoptotic cells at 20 uM after 48 hrs by Annexin V-FITC/propidium iodide staining based flow cytometry (reference value: 0.37%); format: functional
HONE1 cell line [21] = test: Induction of apoptosis in human HONE1 cells assessed as necrotic cells at 20 uM after 48 hrs by Annexin V-FITC/propidium iodide staining based flow cytometry (reference value: 0.23%); format: functional
HONE1 cell line [22] = test: Cell cycle arrest in human HONE1 cells assessed as accumulation at G0/G1 phase at 3 uM after 48 hrs by propidium iodide staining based flow cytometry (reference value: 55%); format: functional
HONE1 cell line [23] = test: Cell cycle arrest in human HONE1 cells assessed as accumulation at G2/M phase at 3 uM after 48 hrs by propidium iodide staining based flow cytometry (reference value: 0.3%); format: functional
HONE1 cell line [24] = test: Cell cycle arrest in human HONE1 cells assessed as accumulation at S phase at 3 uM after 48 hrs by propidium iodide staining based flow cytometry (reference value: 44.7%); format: functional
HONE1 cell line [25] = test: Cell cycle arrest in human HONE1 cells assessed as accumulation at G0/G1 phase at 5 uM after 48 hrs by propidium iodide staining based flow cytometry (reference value: 55%); format: functional
HONE1 cell line [26] = test: Cell cycle arrest in human HONE1 cells assessed as accumulation at G2/M phase at 5 uM after 48 hrs by propidium iodide staining based flow cytometry (reference value: 0.3%); format: functional
HONE1 cell line [27] = test: Cell cycle arrest in human HONE1 cells assessed as accumulation at S phase at 5 uM after 48 hrs by propidium iodide staining based flow cytometry (reference value: 44.7%); format: functional
HONE1 cell line [28] = test: Cell cycle arrest in human HONE1 cells assessed as accumulation at G0/G1 phase at 10 uM after 48 hrs by propidium iodide staining based flow cytometry (reference value: 55%); format: functional
HONE1 cell line [29] = test: Cell cycle arrest in human HONE1 cells assessed as accumulation at G2/M phase at 10 uM after 48 hrs by propidium iodide staining based flow cytometry (reference value: 0.3%); format: functional
HONE1 cell line [30] = test: Cell cycle arrest in human HONE1 cells assessed as accumulation at S phase at 10 uM after 48 hrs by propidium iodide staining based flow cytometry (reference value: 44.7%); format: functional
HONE1 cell line [31] = test: Cell cycle arrest in human HONE1 cells assessed as accumulation at G0/G1 phase at 20 uM after 48 hrs by propidium iodide staining based flow cytometry (reference value: 55%); format: functional
HONE1 cell line [32] = test: Cell cycle arrest in human HONE1 cells assessed as accumulation at G2/M phase at 20 uM after 48 hrs by propidium iodide staining based flow cytometry (reference value: 0.3%); format: functional
HONE1 cell line [33] = test: Cell cycle arrest in human HONE1 cells assessed as accumulation at S phase at 20 uM after 48 hrs by propidium iodide staining based flow cytometry (reference value: 44.7%); format: functional

In the case of `C=C1C(=O)O[C@H]2[C@H]1[C@@H](OC(=O)/C(C)=C/C)C[C@@](C)(O)[C@]13C=C[C@](C)([C@H]21)[C@]1(C3)C(=O)O[C@@H]2[C@H]3C(C)=CC[C@H]3[C@](C)(O)C[C@H](OC(=O)/C(C)=C/C)[C@H]21`, the IC50 (CNE) is reported as 4.6 µM, the IC50 (CNE-2) is reported as 6 µM and the IC50 (HONE1 cell line [1]) is reported as 3.5 µM. For the same molecule, the IC50 (SUNE1) was 4.3 µM, the IC50 (HT-29) was 9.6 µM and the Activity (HONE1 cell line [2]) was 96.45%. The Activity (HONE1 cell line [3]) was 2.2%, the Activity (HONE1 cell line [4]) was 1.14% and the Activity (HONE1 cell line [5]) was 0.21%. For the same molecule, the Activity (HONE1 cell line [6]) was 96.38%, the Activity (HONE1 cell line [7]) was 3.01% and the Activity (HONE1 cell line [8]) was 0.45%. It also gave an Activity (HONE1 cell line [9]) of 0.16%, an Activity (HONE1 cell line [10]) of 81.86% and an Activity (HONE1 cell line [11]) of 15%. For the same molecule, the Activity (HONE1 cell line [12]) was 2.61%, the Activity (HONE1 cell line [13]) was 0.53% and the Activity (HONE1 cell line [14]) was 65.22%. For the same molecule, the Activity (HONE1 cell line [15]) was 10.54%, the Activity (HONE1 cell line [16]) was 23.45% and the Activity (HONE1 cell line [17]) was 0.79%. The Activity (HONE1 cell line [18]) was 56.74%, the Activity (HONE1 cell line [19]) was 9.33% and the Activity (HONE1 cell line [20]) was 27.85%. The Activity (HONE1 cell line [21]) was 6.08%, the Activity (HONE1 cell line [22]) was 44.75% and the Activity (HONE1 cell line [23]) was 5.93%. The Activity (HONE1 cell line [24]) was 49.32%, the Activity (HONE1 cell line [25]) was 50.22% and the Activity (HONE1 cell line [26]) was 7.52%. It also gave an Activity (HONE1 cell line [27]) of 42.25%, an Activity (HONE1 cell line [28]) of 40.89% and an Activity (HONE1 cell line [29]) of 16.52%. It also gave an Activity (HONE1 cell line [30]) of 42.59%, an Activity (HONE1 cell line [31]) of 14.01% and an Activity (HONE1 cell line [32]) of 38.22%. It also gave an Activity (HONE1 cell line [33]) of 47.77%.
